Assay results taken from ChEMBL document CHEMBL3297687, “Eremophilane-type sesquiterpenoids with diverse skeletons from Ligularia sagitta” (J Nat Prod, 2014).
≈ marks a conversion by molar mass, not a printed value.

Key:
Escherichia coli = assay: Antibacterial activity against Escherichia coli grown in sheep blood agar media assessed as concentration required to inhibit bacterial growth due to absence of hemolysis of erythrocytes after 18 hrs by […] broth dilution method; type: functional
Procedure, shortened: (§1)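 Colonies from overnight culture on 5% sheep blood agar were suspended in Mueller−Hinton broth to 0.5 McFarland (about 1.5 × 10^8 CFU/mL), then diluted 10-fold. Aqueous stocks (1 g/L) were used at once and doubly diluted 250−0.125 μg/mL in Mueller−Hinton broth with 5% defibrinated sheep blood. Final inoculum was 2 × 10^5−7 × 10^5 CFU/mL. Plates were incubated 18 h at 35 °C. MIC was taken as the lowest concentration with no growth, shown by absence of erythrocyte hemolysis. Triplicate; ampicillin control.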

Bacillus subtilis = assay: Antibacterial activity against Bacillus subtilis grown in sheep blood agar media assessed as concentration required to inhibit bacterial growth due to absence of hemolysis of erythrocytes after 18 hrs by […] broth dilution method; type: functional; procedure, shortened: as §1
[1] = tested on: Pectobacterium carotovorum; assay: Antibacterial activity against Erwinia carotovora grown in sheep blood agar media assessed as concentration required to inhibit bacterial growth due to absence of hemolysis of erythrocytes after 18 hrs by […] broth dilution method; type: functional; procedure, shortened: as §1
Staphylococcus aureus = assay: Antibacterial activity against Staphylococcus aureus grown in sheep blood agar media assessed as concentration required to inhibit bacterial growth due to absence of hemolysis of erythrocytes after 18 hrs by […] broth dilution method; type: functional; procedure, shortened: as §1
Bacillus cereus = assay: Antibacterial activity against Bacillus cereus grown in sheep blood agar media assessed as concentration required to inhibit bacterial growth due to absence of hemolysis of erythrocytes after 18 hrs by […] broth dilution method; type: functional; procedure, shortened: as §1
[2] = Cytotoxicity against human […] cells after 48 hrs by SRB method; type: functional, cell-based
HL-60 = assay: Cytotoxicity against human HL60 cells after 48 hrs by SRB method; type: functional, cell-based; settings: HL-60, 48 h
HeLa = assay: Cytotoxicity against human HeLa cells after 48 hrs by SRB method; type: functional, cell-based

In the case of `CC(=O)C1=C[C@@]2(C)C(=CC1=O)[C@H](O)CC[C@@H]2C`, the MIC (Escherichia coli) is reported as 31.2 µg/mL (≈ 133 µM), the MIC (Bacillus subtilis) is reported as > 250 µg/mL and the MIC [1] is reported as > 250 µg/mL. The MIC (Staphylococcus aureus) was > 250 µg/mL and the MIC (Bacillus cereus) was > 250 µg/mL.
With `CC1=C2[C@@H](O)[C@]3(C)[C@@H](C)CC[C@H]4O[C@]43C[C@@]2(O)OC1=O` the MIC (Escherichia coli) was 125 µg/mL (≈ 446 µM), the MIC (Bacillus subtilis) was 125 µg/mL (≈ 446 µM) and the MIC [1] was 125 µg/mL (≈ 446 µM). It also gave an MIC (Staphylococcus aureus) of 125 µg/mL (≈ 446 µM) and an MIC (Bacillus cereus) of 62.5 µg/mL (≈ 223 µM).
In the case of `CC1(C)S[C@@H]2[C@H](NC(=O)[C@H](N)c3ccccc3)C(=O)N2[C@H]1C(=O)O` [AMPICILLIN], the MIC (Escherichia coli) is reported as 100 µg/mL (≈ 286 µM), the MIC (Bacillus subtilis) is reported as 12.5 µg/mL (≈ 35.8 µM) and the MIC [1] is reported as 100 µg/mL (≈ 286 µM). It also gave an MIC (Staphylococcus aureus) of 25 µg/mL (≈ 71.5 µM) and an MIC (Bacillus cereus) of 25 µg/mL (≈ 71.5 µM).
Work on `CC(=O)[C@@]12O[C@@H]1[C@@]1(C)C(=CC2=O)[C@H](O)CC[C@@H]1C` yielded an MIC (Escherichia coli) of 31.2 µg/mL (≈ 125 µM), an IC50 [2] of 13 µM and an IC50 (HL-60) of 13 µM. The MIC (Bacillus subtilis) was > 250 µg/mL, the MIC [1] was 62.5 µg/mL (≈ 250 µM) and the MIC (Staphylococcus aureus) was > 250 µg/mL. For the same compound, the IC50 (HeLa) was 13 µM and the MIC (Bacillus cereus) was > 250 µg/mL.
`C/C=C(/CO)C(=O)O[C@@H]1C2=C(C)C(=O)O[C@@]2(O)C[C@@]23O[C@@H]2CC[C@H](C)[C@@]13C` gave an MIC (Escherichia coli) of 7.25 µg/mL (≈ 19.2 µM), an MIC (Bacillus subtilis) of 7.25 µg/mL (≈ 19.2 µM) and an MIC [1] of 7.25 µg/mL (≈ 19.2 µM). It also gave an MIC (Staphylococcus aureus) of 7.25 µg/mL (≈ 19.2 µM) and an MIC (Bacillus cereus) of 15.5 µg/mL (≈ 41 µM).
`CO[C@@]12[C@H](COC(N)=O)C3=C(C(=O)C(C)=C(N)C3=O)N1C[C@@H]1N[C@@H]12` [MITOMYCIN] gave an IC50 [2] of 3 µM, an IC50 (HL-60) of 3 µM and an IC50 (HeLa) of 3 µM.
For `C/C=C(/CO)C(=O)O[C@@H]1C2=C(C)C(=O)O[C@]2(OC)C[C@@]23O[C@@H]2CC[C@H](C)[C@@]13C`, the MIC (Escherichia coli) was 62.5 µg/mL (≈ 159 µM), the IC50 [2] was 13 µM and the IC50 (HL-60) was 13 µM. It also gave an MIC (Bacillus subtilis) of 125 µg/mL (≈ 319 µM), an MIC [1] of 125 µg/mL (≈ 319 µM) and an MIC (Staphylococcus aureus) of 125 µg/mL (≈ 319 µM). For the same compound, the IC50 (HeLa) was 13 µM and the MIC (Bacillus cereus) was 62.5 µg/mL (≈ 159 µM).
For `C=C(CO)C(=O)O[C@@H]1C2=C(C)C(=O)O[C@@]2(O)C[C@@]23O[C@@H]2CC[C@H](C)[C@@]13C`, the MIC (Escherichia coli) was 7.25 µg/mL (≈ 19.9 µM), the MIC (Bacillus subtilis) was 15.5 µg/mL (≈ 42.5 µM) and the MIC [1] was 7.25 µg/mL (≈ 19.9 µM). It also gave an MIC (Staphylococcus aureus) of 7.25 µg/mL (≈ 19.9 µM) and an MIC (Bacillus cereus) of 7.25 µg/mL (≈ 19.9 µM).
